Compound activity (PubChem BioAssay)
In the library only some 4.6% were active in any assay of this set; here they are far more common.
OX1R antag-1: blocks the human orexin 1 receptor | hit rate 0.43% among 330,000 | O43613 | inhibition, % at 5 µM | AID 434989 | CHO/OX1R cells, Fluo-8 calcium fluorescence, orexin A;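 active = inhibition above its plate's threshold, mean inhibition of all tested compounds on the plate plus 3 SD, cut at about 37% in these data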;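 note: 0% = orexin A challenge wells and 100% = SB-334867-A antagonist wells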
CHO parental Ca: signal in parental CHO cells, OX1R antagonist counter-screen; hit rate 0.63% among 330,000; parental CHO-K1, ATP-induced calcium, Fluo-8 fluorescence; inhibition, % at 5.6 µM;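 active = inhibition above that plate's mean sample inhibition plus 3 SD, cut at about 26% in these data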;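 note: 0% = ATP-challenged DMSO wells and 100% = DMSO wells without ATP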
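Measured by: calcium-sensitive Fluo-8 fluorescence / Test system: CHO parental line / Controls: ATP-challenged DMSO wells low, unchallenged DMSO wells high / Measure: % inhibition / Compound: single nominal dose of 5.6 µM per compound / Replicates: single well per compound, no replicates / Reagent: ATP as calcium-mobilizing challenge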
TAAR1 antagonist: human TAAR1 antagonism; CHO RD-HGA16 TAAR1, Fluo-8 calcium fluorescence, antagonist; inhibition, % at 3 µM; hit rate 1.5% among 360,000; AID 624466;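 active = inhibition above a per-plate cutoff, the mean inhibition of test compounds on that plate plus 3 SD, cut at about 49% in these data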;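 note: 0% = DMSO plus EC80 beta-PEA response and 100% = DMSO alone without agonist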
Target sequence (Q96RJ0 whole entry, looked up): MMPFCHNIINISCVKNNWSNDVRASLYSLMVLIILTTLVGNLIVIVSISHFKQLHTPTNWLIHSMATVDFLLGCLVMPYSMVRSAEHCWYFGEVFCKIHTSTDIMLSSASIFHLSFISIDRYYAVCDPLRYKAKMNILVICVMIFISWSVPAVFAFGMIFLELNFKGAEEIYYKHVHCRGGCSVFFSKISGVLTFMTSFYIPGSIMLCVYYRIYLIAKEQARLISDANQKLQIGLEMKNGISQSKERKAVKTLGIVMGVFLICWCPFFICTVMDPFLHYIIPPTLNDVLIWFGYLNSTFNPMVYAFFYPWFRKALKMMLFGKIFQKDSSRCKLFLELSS
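Test system: CHO RD-HGA16 cells bearing hTAAR1 | Reagent: β-PEA, EC80 | Compound dosing: 3 µM, single point | Schedule: Dye loading 75 min at 37 °C, then 30 min room temperature | Signal: Calcium fluorescence with Fluo-8 | Evaluation: Percent inhibition of PEA-evoked calcium signal, max/basal emission ratio | Control set: DMSO-only wells and EC80 β-PEA-stimulated wells | Repeats: Singlicate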
TAAR1 agonist: human TAAR1 agonism; AID 624467; activation, % at 3 µM; CHO RD-HGA16 TAAR1, Fluo-8 calcium fluorescence; vehicle wells 0%, saturating PEA agonist 100%; hit rate 0.99% among 360,000;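 active = activation above the mean activation of all test compounds in the run plus 3 SD, cut at about 38% in these data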
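test system = CHO RD-HGA16 cells carrying human TAAR1 plus Gα16 | schedule = 17-24 h seeding, 75 min 37 °C dye, 30 min RT | compound dosing = 3 µM single concentration | control set = DMSO and PEA EC100 | replicates = n 1 | signal = Fluo-8 fluorescence, 5 s baseline then 140 s kinetic read | measure = percent activation vs PEA EC100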
OX1R antag-2: blocks the human orexin 1 receptor. inhibition, % at 6.6 µM. OX1R-expressing cells, FRET antagonist read-out. hit rate 1.8% among 330,000. O43613. AID 485270; in the data active = inhibition mostly above about 38%, no sharp cut-off; inactive = mostly below about 40%;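 note: 0% = agonist challenge alone and 100% = reference antagonist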
GPR7 antagonist: blocks human GPR7 receptor signaling | P48145 | AID 1861 | GPR7-expressing cells, fluorescence antagonist assay | inhibition, % at 4.4 µM | hit rate 1.1% among 290,000; in the data active = inhibition above about 16%, passing the limit was not always enough;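 note: cells stimulated with the agonist NPW; 0% = agonist with vehicle and 100% = vehicle without agonist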
Target sequence (P48145 whole entry, looked up): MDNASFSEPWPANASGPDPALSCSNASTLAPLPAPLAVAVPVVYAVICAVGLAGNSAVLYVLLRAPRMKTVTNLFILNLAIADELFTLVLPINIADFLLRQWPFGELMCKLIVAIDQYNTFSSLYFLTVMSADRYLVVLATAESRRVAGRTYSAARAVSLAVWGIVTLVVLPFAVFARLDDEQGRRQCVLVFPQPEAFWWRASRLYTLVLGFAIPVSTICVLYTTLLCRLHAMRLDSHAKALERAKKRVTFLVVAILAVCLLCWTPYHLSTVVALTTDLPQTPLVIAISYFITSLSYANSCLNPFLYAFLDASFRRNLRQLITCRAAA
* hit, by the source's call.

Results for Cc1ccc2sc(NC(=O)c3cccc(N4C(=O)CCC4=O)c3)nc2c1C ?
OX1R antag-1: 11; CHO parental Ca: 11; TAAR1 antagonist: 45; TAAR1 agonist: 48*; OX1R antag-2: 26; GPR7 antagonist: 4

What do the screens show for `O=C(Nc1ccccc1C(=O)OCC(=O)c1c[nH]c2ccccc12)c1ccco1`?
OX1R antag-1: 12; CHO parental Ca: -1; TAAR1 antagonist: 48; TAAR1 agonist: 6; OX1R antag-2: 50*; GPR7 antagonist: 0

What do the screens show for `O=C(COC(=O)c1ccccc1)Nc1ncc([N+](=O)[O-])s1`?
OX1R antag-1: 21; CHO parental Ca: -1; TAAR1 antagonist: 9; TAAR1 agonist: 5; OX1R antag-2: 37*

What do the screens show for `O/N=C(\c1ccccn1)C1CC1c1ccccc1` (configuration not stated)?
OX1R antag-1: -13; CHO parental Ca: -4; TAAR1 antagonist: -1; TAAR1 agonist: -2; OX1R antag-2: 18; GPR7 antagonist: -10

How did CCOc1ccc(N2C(=O)CC(NCCc3c[nH]c4ccccc34)C2=O)cc1 (configuration not stated) do in these assays?
OX1R antag-1: 14; CHO parental Ca: -7; TAAR1 antagonist: -1; TAAR1 agonist: 8; OX1R antag-2: 61*; GPR7 antagonist: -1

How did CCN(C1CCCCC1)S(=O)(=O)c1ccc(S(=O)(=O)NCCc2ccncc2)cc1 do in these assays?
OX1R antag-1: -26; CHO parental Ca: -17; TAAR1 antagonist: 22; TAAR1 agonist: 10; OX1R antag-2: 16; GPR7 antagonist: -2

How did CCNC(=S)N1CCN(c2nc(-c3ccc(F)cc3)cs2)CC1 do in these assays?
OX1R antag-1: 48*; CHO parental Ca: 65*; TAAR1 antagonist: 44; TAAR1 agonist: 3; OX1R antag-2: 21; GPR7 antagonist: -9

What do the screens show for `CCCC(=O)Nc1ccccc1NC(C)=O`?
OX1R antag-1: -8; CHO parental Ca: -2; TAAR1 antagonist: 3; TAAR1 agonist: 10; OX1R antag-2: 16; GPR7 antagonist: -2

Results for O=C(N/N=C/c1cc2c(cc1Br)OCO2)c1ccccn1 ?
OX1R antag-1: -26; CHO parental Ca: -30; TAAR1 antagonist: -4; TAAR1 agonist: -1; OX1R antag-2: 2; GPR7 antagonist: -3

Results for O=C(COC(=O)c1cccnc1Nc1ccccc1F)NCCN1C(=O)CSC1=O ?
OX1R antag-1: 15; CHO parental Ca: -14; TAAR1 antagonist: -6; TAAR1 agonist: 3; OX1R antag-2: 55*; GPR7 antagonist: 4

Results for N/C(Cc1ccc(Cl)cc1Cl)=N\OC(=O)c1ccc(Br)o1 ?
OX1R antag-1: -25; CHO parental Ca: -2; TAAR1 antagonist: 16; TAAR1 agonist: 3; OX1R antag-2: 7; GPR7 antagonist: 0

What do the screens show for `Cc1cc(C)nc(SSc2nc(C)cc(C)n2)n1`?
OX1R antag-1: 2; CHO parental Ca: -8; TAAR1 antagonist: 26; TAAR1 agonist: 46*; OX1R antag-2: 8; GPR7 antagonist: -1

What do the screens show for `N#C/C(=C/c1ccc(Sc2nc3ccccc3[nH]2)o1)c1cccc(F)c1`?
OX1R antag-1: 7; CHO parental Ca: -3; TAAR1 antagonist: 44; TAAR1 agonist: 11; OX1R antag-2: 59*; GPR7 antagonist: -7

How did Cc1onc(-c2c(Cl)cccc2Cl)c1C(=O)OCC(=O)c1ccccc1 do in these assays?
OX1R antag-1: -24; CHO parental Ca: -12; TAAR1 antagonist: 1; TAAR1 agonist: 2; OX1R antag-2: 29; GPR7 antagonist: -6

Results for Cc1noc(C)c1S(=O)(=O)N1CCC(C(=O)Nc2ccc(Br)cc2)CC1 ?
OX1R antag-1: -15; CHO parental Ca: 10; TAAR1 antagonist: -13; TAAR1 agonist: 4; OX1R antag-2: 5; GPR7 antagonist: -2

What do the screens show for `COc1cc2c(cc1OC)CN(C(=O)Cc1ccccc1)CC2`?
OX1R antag-1: -12; CHO parental Ca: -6; TAAR1 antagonist: 5; TAAR1 agonist: -1; OX1R antag-2: 5; GPR7 antagonist: 8

How did Cc1ccc(C)c(N2CCN(C(=O)C3CCCN(S(=O)(=O)c4c(C)noc4C)C3)CC2)c1 (configuration not stated) do in these assays?
OX1R antag-1: -31; CHO parental Ca: -7; TAAR1 antagonist: 53*; TAAR1 agonist: -1; OX1R antag-2: 14; GPR7 antagonist: 3

What do the screens show for `N#Cc1c2c(nc(N)c1-c1ccccc1)CCCCC2`?
OX1R antag-1: -17; CHO parental Ca: -14; TAAR1 antagonist: -1; TAAR1 agonist: 0; OX1R antag-2: 6; GPR7 antagonist: -10

How did COc1ccccc1CNC(=O)c1cccc(S(=O)(=O)N2CCN(C)CC2)c1 do in these assays?
OX1R antag-1: -45; CHO parental Ca: 4; TAAR1 antagonist: -8; TAAR1 agonist: 1; OX1R antag-2: 10; GPR7 antagonist: -13

How did Cc1ccc2nsnc2c1S(=O)(=O)N1CCN(C(=O)C2CCCO2)CC1 (configuration not stated) do in these assays?
OX1R antag-1: -12; CHO parental Ca: -19; TAAR1 antagonist: -3; TAAR1 agonist: 4; OX1R antag-2: 69*; GPR7 antagonist: 7

What do the screens show for `COC(=O)c1cn(NC(=O)Cc2cccc(OC)c2)c(=O)c2ccccc12`?
OX1R antag-1: -21; CHO parental Ca: -23; TAAR1 antagonist: -8; TAAR1 agonist: 1; OX1R antag-2: 72*; GPR7 antagonist: 1

How did Cn1c(=O)c2c(-c3ccccc3)n(-c3ccccc3Br)cc2n(C)c1=O do in these assays?
TAAR1 antagonist: 53*; TAAR1 agonist: 7

How did CCC(CNc1cc(OC)cc2cccnc12)NC1CCCCC1 (configuration not stated) do in these assays?
OX1R antag-1: -21; CHO parental Ca: -30; TAAR1 antagonist: -15; TAAR1 agonist: 15; OX1R antag-2: 58*; GPR7 antagonist: -11

Results for COc1ccc(C(N)c2nccc3cc(OC)c(OC)cc23)cc1OC (configuration not stated) ?
OX1R antag-1: -41; CHO parental Ca: -14; OX1R antag-2: 73*; GPR7 antagonist: -2

Results for COc1cccc(CC(=O)OCC(=O)NNC(=O)c2ccc([N+](=O)[O-])cc2)c1 ?
OX1R antag-1: -11; CHO parental Ca: -9; TAAR1 antagonist: -33; TAAR1 agonist: -1; OX1R antag-2: 60*; GPR7 antagonist: -5

How did COc1cccc2c1nc(C)c1cc(C)oc12 do in these assays?
OX1R antag-1: -14; CHO parental Ca: -29; TAAR1 antagonist: -1; TAAR1 agonist: 11; OX1R antag-2: 23; GPR7 antagonist: -7

What do the screens show for `CCCc1ccc(Oc2c(-c3ccc(O)c(C)c3O)n[nH]c2C)cc1`?
OX1R antag-1: 23; CHO parental Ca: 29*; TAAR1 antagonist: 11; TAAR1 agonist: 7; OX1R antag-2: 3; GPR7 antagonist: 5

What do the screens show for `Cc1ccc(Cn2c(=N)c(C(=O)NC3CCCC3)cc3c(=O)n4ccccc4nc32)cc1`?
OX1R antag-1: -8; CHO parental Ca: -1; OX1R antag-2: 13; GPR7 antagonist: 0

Results for O=C(O)Cc1sc(NC2CCCCC2)nc1-c1ccc(Cl)cc1 ?
OX1R antag-1: 16; CHO parental Ca: 33*; TAAR1 antagonist: -14; TAAR1 agonist: 1; OX1R antag-2: 6; GPR7 antagonist: 19
